Laboratory results: ChEMBL document CHEMBL1124109, “Novel calcium antagonists. Synthesis and structure-activity relationship studies of benzothiazoline derivatives” (J Med Chem, 1988)

What was measured:
[1] = organism: Cavia porcellus; test: In vitro molar concentration required to block [Ca2+] -induced contraction of K+-depolarized taenia cecum of guinea pigs; assay type: functional; details: Caecum
Summary of the method: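 Guinea pig taenia cecum washed with Ca2+-free high-K+ Krebs solution after equilibration. Compound applied 5 min before CaCl2 (3 × 10^-4 M). Contraction recorded isotonically.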

[2] = system: Rattus norvegicus; test: Hypotensive effect in Spontaneously hypertensive rats as maximum decrease in systolic blood pressure at 30 mg/kg, po dose; assay type: functional, Artery
Summary of the method: (§1)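 Male SHR, 300-400 g, conscious, 6-13 animals. Oral dosing as a 0.5% methylcellulose suspension. Systolic pressure by tail-cuff plethysmography at 0, 1, 3, 6, 9 and 24 h after dosing; heart rate from pulse over 4 s. Value is maximum SBP fall, mean ± SEM of six animals; Dunnett's test.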

[3] = organism: Oryctolagus cuniculus; test: Electrophysiological effect in isolated rabbit hearts as molar concentration that prolongs the His bundle ventricular (H-V) conduction time by 10%; assay type: functional, Cardiac ventricle
[4] = organism: Mus musculus; test: Effect on acute thrombic death induced by collagen in mice; assay type: functional; details: read-out: ID50 (the source's name)
Summary of the method: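 Male ddY mice (20-30 g) given compound orally as 0.5% tragacanth suspension 3 h before rapid tail-vein injection (2 s) of collagen (type III, 3 mg/mL in acetic acid/Tris pH 7.4), about 30 mg/kg, set so […] within 3 min. Survival scored; % inhibition = (St - Sc)/(100 - Sc); ID50 in mg/kg po; n=8 treated, 12 control.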

[5] = system: Rattus norvegicus; test: Hypotensive effect in Spontaneously hypertensive rats as maximum decrease in systolic blood pressure at 100 mg/kg, po dose; assay type: functional, Artery; summary of the method: as §1
[6] = Ratio between EC10 and EC30 in isolated rabbit hearts in His bundle ventricular intervals; assay type: functional
[7] = organism: Oryctolagus cuniculus; test: Electrophysiological effect in isolated rabbit hearts as molar concentration that prolongs the atrio-His bundle (A-H) conduction time by 30%; assay type: functional
[8] = system: Rattus norvegicus; test: Hypotensive effect in Spontaneously hypertensive rats as maximum decrease in systolic blood pressure at 10 mg/kg, po dose; assay type: functional, Artery; summary of the method: as §1

Row | IC50 [1] [µM] | SMILES | other results
1 | 0.82 | COc1ccc(OCCCCCN2CCN(CCc3ccc(OC)c(OC)c3)CC2)c(C2Sc3ccccc3N2C(C)=O)c1 (configuration not stated) | 
2 | 2 | CNCCCCOc1ccc(OC)cc1C1Sc2ccccc2N1C(C)=O (configuration not stated) | 
3 | 2.6 | COc1ccc(OCCCCN2CCN(CCc3cc(OC)c(OC)c(OC)c3)CC2)c(C2Sc3ccccc3N2C=O)c1 (configuration not stated) | 
4 | 4.4 | CC(=O)N1c2ccccc2SC1c1ccc(OCCCN(C)C2CCCCC2)cc1 (configuration not stated) | 
5 | 5.5 | CC(=O)N1c2ccccc2SC1c1ccc(OCCCN(C)C)cc1 (configuration not stated) | 
6 | > 100 | CC(=O)N1CCSC1c1ccccc1OCCN(C)C (configuration not stated) | 
7 | 10 | CC(=O)N1c2ccccc2SC1c1ccccc1OCCCN(C)C (configuration not stated) | 
8 | 4.8 | COc1ccc(OCCCCN2CCC(C(=O)c3ccc(F)cc3)CC2)c(C2Sc3ccccc3N2C=O)c1 (configuration not stated) | 
9 | 11 | CC(=O)N1c2ccccc2SC1c1cccc(OCCCN(C)C)c1 (configuration not stated) | 
10 | 7 | CCC(=O)N1c2ccccc2SC1c1cc(OC)ccc1OCCCCCN(C)C1CCCCC1 (configuration not stated) | 
11 | 4.2 | COc1ccc(OCCCCCCN(C)C2CCCCC2)c(C2Sc3ccccc3N2C(C)=O)c1 (configuration not stated) | 
12 | 0.66 | COc1ccc(OCCCCN(C)CCc2ccc(OC)c(OC)c2)c(C2Sc3ccccc3N2C(C)=O)c1 (configuration not stated) | 
13 | 0.64 | COc1ccc(OCCCCN2CCN(CCc3ccc(OC)c(OC)c3)CC2)c(C2Sc3ccccc3N2C(C)=O)c1 (configuration not stated) | 
14 | 1.3 | COc1ccc(OCCCCCN(C)CCc2cc(OC)c(OC)c(OC)c2)c(C2Sc3ccccc3N2C(C)=O)c1 (configuration not stated) | 
15 | 3.8 | CC(=O)N1c2ccccc2SC1c1cc(Cl)ccc1OCCCN(C)C (configuration not stated) | 
16 | 1.6 | COc1ccc(OCCCCN(C)CC(C)c2ccc(OC)c(OC)c2)c(C2Sc3ccccc3N2C(C)=O)c1 (configuration not stated) | 
17 | 1.6 | COc1ccc(OCCCCN2CCC(C(=O)c3ccc(F)cc3)CC2)c(C2Sc3ccccc3N2C(C)=O)c1 (configuration not stated) | 

Row | IC50 [1] [µM] | SMILES | other results
18 | 2 | COc1ccc(OCCCN(C)CCc2ccc(OC)c(OC)c2OC)c(C2Sc3ccccc3N2C(C)=O)c1 (configuration not stated) | 
19 | 0.78 | COc1ccc(OCCCN(C)CCc2cc(OC)c(OC)c(OC)c2)c(C2Sc3ccccc3N2C(C)=O)c1 (configuration not stated) | 
20 | > 100 | COc1ccc(OCCCCN)c(C2Sc3ccccc3N2C(C)=O)c1 (configuration not stated) | 
21 | 1.4 | COc1ccc(OCCCCN2CCC(C(=O)c3ccccc3)CC2)c(C2Sc3ccccc3N2C(C)=O)c1 (configuration not stated) | 
22 | 8.7 | COc1ccc(OCCCCN2CCC(C(=O)c3ccc(Cl)cc3)CC2)c(C2Sc3ccccc3N2C(C)=O)c1 (configuration not stated) | 
23 | 2.3 | COc1cc(CCN2CCN(CCCCOc3ccc(Cl)cc3C3Sc4ccccc4N3C(C)=O)CC2)cc(OC)c1OC (configuration not stated) | 
24 | 36 | CC(=O)N1c2ccccc2SC1c1ccc(OCCN(C)C)cc1 (configuration not stated) | 
25 | 4 | CN(CCCOc1ccccc1C1Sc2ccccc2N1C=O)C1CCCCC1 (configuration not stated) | 
26 | 0.34 | COc1ccc(OCCCCN(C)CCc2ccc(OC)c(OC)c2OC)c(C2Sc3ccccc3N2C(C)=O)c1 (configuration not stated) | 
27 | 2.7 | COc1ccc(OCCCCCN(C)C2CCCCC2)c(C2Sc3ccccc3N2C=O)c1 (configuration not stated) | 
28 | 4.2 | COc1ccc(OCCCN(C)C2CCCCC2)c(C2Sc3ccccc3N2C(C)=O)c1 (configuration not stated) | 
29 | 1 | CCN(CCCCOc1ccc(OC)cc1C1Sc2ccccc2N1C(C)=O)CCc1cc(OC)c(OC)c(OC)c1 (configuration not stated) | 
30 | 1.2 | COc1ccc(OCCCCCN(C)C2CCCCC2)c(C2Sc3ccccc3N2C(C)=O)c1 (configuration not stated) | 
31 | 4.8 | CC(=O)N1c2ccccc2SC1c1cc([N+](=O)[O-])ccc1OCCCCN1CCC(C(=O)c2ccccc2)CC1 (configuration not stated) | 
32 | 1.2 | COc1ccc(OCCCCN(CCc2cc(OC)c(OC)c(OC)c2)C2CC2)c(C2Sc3ccccc3N2C(C)=O)c1 (configuration not stated) | 
33 | 8 | COc1ccc(OCCCCCN(C)CCc2ccc(OC)c(OC)c2OC)c(C2Sc3ccccc3N2C(C)=O)c1 (configuration not stated) | 
34 | 17 | COc1ccc(OCCCCCN2CCC(C(=O)c3ccccc3)CC2)c(C2Sc3ccccc3N2C(C)=O)c1 (configuration not stated) | 

More lines, now with the values behind:

Row | SMILES | IC50 [1] [µM] | other results
35 | COc1ccc(OCCCN2CCC(C(=O)c3ccccc3)CC2)c(C2Sc3ccccc3N2C(C)=O)c1 (configuration not stated) | 11 | 
36 | CC(=O)N1CCSC1c1ccc(OCCN(C)C)cc1 (configuration not stated) | > 100 | 
37 | COc1ccc(OCCCCCN(C)CCc2ccc(OC)c(OC)c2)c(C2Sc3ccccc3N2C(C)=O)c1 (configuration not stated) | 1.3 | 
38 | COc1ccc(OCCCN(C)C)c(C2Sc3ccccc3N2C(C)=O)c1 (configuration not stated) | 1.6 | 
39 | CC(=O)N1c2ccccc2SC1c1ccccc1OCCN(C)C (configuration not stated) | 17 | 
40 | COc1ccc(OCCCCN(C)CCCc2ccc(OC)c(OC)c2OC)c(C2Sc3ccccc3N2C(C)=O)c1 (configuration not stated) | 1.2 | 
41 | CC(=O)N1c2ccccc2SC1c1cc([N+](=O)[O-])ccc1OCCCCN(C)C1CCCCC1 (configuration not stated) | 5.4 | 
42 | COc1cccc(C2Sc3ccccc3N2C(C)=O)c1OCCCCN(C)C1CCCCC1 (configuration not stated) | 8.8 | 
43 | COc1cccc(C2Sc3ccccc3N2C(C)=O)c1OCCCN(C)C (configuration not stated) | 13 | 
44 | COc1ccc(OCCCCN2CCN(CCc3cc(OC)c(OC)c(OC)c3)CC2)c(C2Sc3ccccc3N2C(C)=O)c1 (configuration not stated) | 0.47 | 
45 | CC(=O)N1CCSC1c1cc([N+](=O)[O-])ccc1OCCCN(C)C (configuration not stated) | 4.1 | 
46 | CCC(=O)N1c2ccccc2SC1c1ccccc1OCCCN(C)C1CCCCC1 (configuration not stated) | 3.2 | 
47 | COc1ccc(OCCCCN(C)CCc2cc(OC)c(OC)c(OC)c2)c(C2Sc3ccccc3N2C(C)=O)c1 (configuration not stated) | 0.13 | Decrease of SBP [2]: 48.3 mmHg; EC10 [3]: 0.2 µM; ED50 [4]: 12 mg/kg; Decrease of SBP [5]: 87.5 mmHg
48 | CC(=O)N1c2ccccc2SC1c1cc(Cl)ccc1OCCCCN1CCC(C(=O)c2ccccc2)CC1 (configuration not stated) | 13 | 
49 | COc1ccc(OCCCCN(C)C2CCCCC2)c(C2Sc3ccccc3N2C(C)=O)c1 (configuration not stated) | 4 | 
50 | CC(=O)N1c2ccccc2SC1c1cc([N+](=O)[O-])ccc1OCCCN(C)C (configuration not stated) | 6.2 | 
51 | CCC(=O)N1c2ccccc2SC1c1cc(OC)ccc1OCCCCN1CCC(C(=O)c2ccccc2)CC1 (configuration not stated) | 10 | 
52 | CC(=O)N1c2ccccc2SC1c1ccccc1OCCCN(C)C1CCCCC1 (configuration not stated) | 1.7 | 
53 | CCC(=O)N1c2ccccc2SC1c1cc(OC)ccc1OCCCCN1CCN(CCc2cc(OC)c(OC)c(OC)c2)CC1 (configuration not stated) | 1.2 | 
54 | COc1ccc(OCCCCCCN2CCN(CCc3ccc(OC)c(OC)c3)CC2)c(C2Sc3ccccc3N2C(C)=O)c1 (configuration not stated) | 11 | 
55 | COc1ccc(OCCCN(C)CCc2ccc(OC)c(OC)c2)c(C2Sc3ccccc3N2C(C)=O)c1 (configuration not stated) | 0.78 | 
56 | COc1ccc(OCCCCN2CCC(C(=O)c3ccccc3)CC2)c(C2SCCN2C(C)=O)c1 (configuration not stated) | 410 | 
57 | COc1ccc(OCCCCNCCc2cc(OC)c(OC)c(OC)c2)c(C2Sc3ccccc3N2C(C)=O)c1 (configuration not stated) | 6.5 | 
58 | COc1ccc(OCCCCN(CCc2cc(OC)c(OC)c(OC)c2)C(C)C)c(C2Sc3ccccc3N2C(C)=O)c1 (configuration not stated) | 0.13 | 
59 | COc1ccc(OCCCN2CCN(CCc3ccc(OC)c(OC)c3)CC2)c(C2Sc3ccccc3N2C(C)=O)c1 (configuration not stated) | 3 | 
60 | COc1ccc([C@@H]2Sc3ccccc3N(CCN(C)C)C(=O)[C@@H]2OC(C)=O)cc1 [DILTIAZEM] | 0.17 | Decrease of SBP [2]: 22.5 mmHg; EC10 [3]: 2.6 µM; Ratio [6]: 6.5; ED50 [4]: > 30 mg/kg; Decrease of SBP [5]: 44.2 mmHg; EC30 [7]: 0.44 µM
61 | COC(=O)C1=C(C)NC(C)=C(C(=O)OCCN(C)Cc2ccccc2)C1c1cccc([N+](=O)[O-])c1 (configuration not stated) [NICARDIPINE] |  | ED50 [4]: > 30 mg/kg
62 | COC(=O)C1=C(C)NC(C)=C(C(=O)OC)C1c1ccccc1[N+](=O)[O-] [NIFEDIPINE] |  | ED50 [4]: > 30 mg/kg
63 | Clc1ccccc1CN1CCc2sccc2C1 [TICLOPIDINE] |  | ED50 [4]: 260 mg/kg
64 | COc1ccc(CCN(C)CCCC(C#N)(c2ccc(OC)c(OC)c2)C(C)C)cc1OC (configuration not stated) [VERAPAMIL] | 0.1 | Decrease of SBP [2]: 83.3 mmHg; Decrease of SBP [8]: 24.2 mmHg; ED50 [4]: > 30 mg/kg
